Calls of active or inactive are those of the source. The calls are words filed in the database; no cut-off is given here.

For series [1], the target named is T1, N-acylethanolamine-hydrolyzing acid amidase (Rattus norvegicus) (UniProt Q5KTC7).
T1 sequence (whole entry): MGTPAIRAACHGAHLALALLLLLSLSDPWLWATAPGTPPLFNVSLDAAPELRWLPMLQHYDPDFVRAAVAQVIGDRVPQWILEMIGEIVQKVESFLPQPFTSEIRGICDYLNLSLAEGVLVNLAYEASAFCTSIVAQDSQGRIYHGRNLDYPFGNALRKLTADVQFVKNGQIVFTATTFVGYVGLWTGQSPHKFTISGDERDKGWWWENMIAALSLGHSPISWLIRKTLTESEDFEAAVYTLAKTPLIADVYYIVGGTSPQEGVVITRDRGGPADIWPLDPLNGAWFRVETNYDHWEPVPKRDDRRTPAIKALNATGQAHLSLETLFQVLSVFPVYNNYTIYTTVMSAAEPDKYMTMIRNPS
Put plainly: Reversible inhibition of rat NAAA expressed in HEK293 cells at 5 uM using heptadecenoylethanolamide as substrate after 8 hrs by rapid dilution based HPLC-MS/MS analysis. Format: cell-based.

A short description of series [2]: Half life in rat 80% plasma by HPLC analysis. Format: ADME, cell-free. Summed up:
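Fresh rat plasma diluted to 80% (v/v) with PBS pH 7.4. Compound added to 1 µM final (DMSO ≤1%), incubated at 37 °C for 16 h; remaining compound measured by HPLC.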

The nature of series [3]: Half life in pH 7.4 tris-HCl buffer by HPLC analysis.
The test system of series [4] is Mus musculus. Put plainly: Anti-inflammatory activity in mouse model of LPS-induced acute lung injury assessed as reduction in leukocytes in lungs at 30 mg/kg, po qd for 5 days by hematoxylin and eosin staining-based light microscopic analysis. Format: functional, organism-based. Summed up: (§1)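 129s mice (20-22 g), randomly grouped at 6-8 per group. Under anesthesia they received intratracheal LPS (7 mg/kg) in PBS. From the day of LPS they got oral dosing once daily at 30 mg/kg in saline with 5% PEG 400 and 5% Tween 80, or vehicle alone. Killed 5 days after LPS. Lungs were fixed in paraformaldehyde at 4 °C, paraffin-embedded, cut at 5 µm and H&E-stained.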

Series [5] addresses T2, Fatty-acid amide hydrolase 1 (Rattus norvegicus, UniProt P97612).
T2 sequence (P97612 whole entry): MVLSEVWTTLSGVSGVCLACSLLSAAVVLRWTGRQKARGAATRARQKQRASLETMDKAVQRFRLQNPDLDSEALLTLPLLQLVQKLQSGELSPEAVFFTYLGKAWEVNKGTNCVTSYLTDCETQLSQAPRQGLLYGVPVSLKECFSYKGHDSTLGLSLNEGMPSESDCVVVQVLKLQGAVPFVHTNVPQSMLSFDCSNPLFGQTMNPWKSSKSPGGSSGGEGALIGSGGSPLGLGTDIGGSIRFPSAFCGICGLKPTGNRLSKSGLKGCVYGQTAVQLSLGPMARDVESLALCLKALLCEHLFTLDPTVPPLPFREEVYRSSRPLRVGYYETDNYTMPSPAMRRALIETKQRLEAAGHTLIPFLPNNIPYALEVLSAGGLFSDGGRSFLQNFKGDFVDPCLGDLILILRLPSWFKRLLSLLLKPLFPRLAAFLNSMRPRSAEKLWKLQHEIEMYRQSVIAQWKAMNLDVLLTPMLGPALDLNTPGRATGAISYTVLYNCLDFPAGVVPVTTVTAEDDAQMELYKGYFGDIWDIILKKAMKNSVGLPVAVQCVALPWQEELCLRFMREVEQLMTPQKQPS
Put plainly: Inhibition of rat FAAH expressed in HEK293 cells using [3H]AEA as substrate after 30 mins HPLC-MS/MS analysis. Format: cell-based. As to conditions: in the assay text read “anandamide” for “[3H]AEA”. Summed up:
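Lysate supernatant from HEK293 cells overexpressing rat FAAH (sonication in Tris-sucrose, 800 × g spin). 30 µg protein incubated at 37 °C with 25 µM anandamide in 50 mM Tris-HCl pH 8.0 containing 0.05% fatty-acid-free BSA. Quenched with methanol containing heptadecanoic acid internal standard; remaining substrate quantified by HPLC-MS/MS; IC50 by curve fitting.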

Series [6] deals with T3, N-acylethanolamine-hydrolyzing acid amidase (Rattus norvegicus, UniProt Q5KTC7).
T3 sequence (Q5KTC7 whole entry): T1 sequence (whole entry)
Nature of the series: Inhibition of rat NAAA expressed in HEK293 cells using heptadecenoylethanolamide as substrate after 30 mins HPLC-MS/MS analysis. A digest of the protocol:
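Enzyme source: HEK293 cells stably overexpressing rat NAAA, grown in DMEM/10% FBS with G418. Cells were sonicated in 20 mM Tris-HCl pH 7.5 with 0.32 M sucrose, and the 800 × g supernatant was used. 30 µg protein was incubated with 25 µM heptadecenoylethanolamide for 30 min at 37 °C in 50 mM phosphate pH 4.5 with 0.1% Triton X-100 and 3 mM DTT. Stopped with methanol containing heptadecanoic acid internal standard; remaining substrate measured by HPLC-MS/MS; IC50 from curve fitting.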

Series [7] concerns Mus musculus. Nature of the series: Anti-inflammatory activity in mouse model of LPS-induced acute lung injury assessed as reduction in lung edema at 30 mg/kg, po qd for 5 days by hematoxylin and eosin staining-based light microscopic analysis. Format: functional, organism-based. A digest of the protocol: as §1
In series [8] the test system is Mus musculus. Nature of the series: Anti-inflammatory activity in mouse model of LPS-induced acute lung injury at 30 mg/kg, po qd for 5 days co-treated with 2 mg/kg, ip bid PPAR-alpha antagonist MK886 by hematoxylin and eosin staining-based light microscopic analysis. The class given is functional, organism-based. Summed up:
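129s mice (20-22 g), 6-8 per group, were anesthetized and given intratracheal LPS (7 mg/kg) in PBS. Oral dosing at 30 mg/kg once daily (vehicle: saline, 5% PEG 400, 5% Tween 80) started on the LPS day, together with MK886 at 2 mg/kg i.p. Sacrifice at day 5. Lungs were fixed in paraformaldehyde, embedded in paraffin, sectioned at 5 µm and stained with H&E.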

Series [9] is described as follows: Half life in pH 5 phosphate buffer by HPLC analysis. The class given is physicochemical. Summed up:
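Compound at 1 µM final (DMSO ≤1%) in 50 mM phosphate buffer pH 5.0, held at 37 °C for 16 h; remaining compound determined by HPLC.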

What is called half-life is how long it takes for the measured level to halve. A low value points to rapid decline. As a reminder, the IC50 is the concentration that inhibits the measured activity by half. Read a low IC50 as greater potency in that assay. In the case of `O=C(/C=C/c1ccc(-c2ccccc2)cc1)N1CCCC1`, the inhibition entry in [1] is “Active”. The half-life in series [2], in [3] and in [9] was > 16 h each time. Further, the result in series [4] and in series [7] was Active. In addition, the values for the concentration for half-maximal inhibition (IC50) in series [5] and in series [6] were 550 µM and 1.5 µM, respectively. Besides, the result in series [8] was inactive.

Source of the values: ChEMBL document CHEMBL4368874, “Synthesis, biological evaluation, and structure activity relationship (SAR) study of pyrrolidine amide derivatives as N-acylethanolamine acid amidase (NAAA) inhibitors” (Medchemcomm, 2019).
